Bioassay records as filed in PubChem.
Furin inh = blocks human furin protease activity. purified furin, fluorogenic substrate cleavage. P09958. AID 463115. inhibition, % at 20 µM or 30 µM. hit rate 0.061% among 220,000; in the data active = inhibition above about 25%
TNAP inh noacc = TNAP (human) inhibition, acceptor-free conditions | P05186 | purified TNAP, CDP-star luminescence, 30 min | inhibition, % at 20 µM | hit rate 0.26% among 200,000;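 active = tissue-nonspecific alkaline phosphatase inhibition above about 50% at 20 µM in the single-dose screen, limit read from the data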;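 note: 0% = DMSO negative control and 100% = EDTA positive control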
Target sequence (P05186 whole entry, looked up): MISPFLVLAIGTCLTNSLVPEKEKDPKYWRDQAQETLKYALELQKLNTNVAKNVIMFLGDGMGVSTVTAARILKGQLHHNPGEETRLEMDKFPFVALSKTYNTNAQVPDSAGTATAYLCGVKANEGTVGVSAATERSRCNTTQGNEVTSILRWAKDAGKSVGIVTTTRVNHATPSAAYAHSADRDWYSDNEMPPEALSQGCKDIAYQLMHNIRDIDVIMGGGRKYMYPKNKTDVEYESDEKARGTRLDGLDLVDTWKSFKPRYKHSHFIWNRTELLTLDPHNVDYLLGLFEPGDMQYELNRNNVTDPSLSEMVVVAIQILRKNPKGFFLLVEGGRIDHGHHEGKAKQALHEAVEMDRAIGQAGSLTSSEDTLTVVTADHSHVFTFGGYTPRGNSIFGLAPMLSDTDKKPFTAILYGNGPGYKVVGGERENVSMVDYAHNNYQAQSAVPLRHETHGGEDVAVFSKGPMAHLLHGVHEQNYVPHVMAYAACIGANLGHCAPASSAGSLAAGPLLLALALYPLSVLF
Pf gamet viab = inhibitors of late stage P. falciparum gametocyte viability; hit rate 0.065% among 150,000; inhibition, % at 10.9 µM; P. falciparum stage V gametocytes, ATP luminescence, 24 h;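 active = inhibition above the mean plus 3 SD of compounds within the control limits, set per campaign, cut at about 38% in these data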;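 note: 0% = DMSO wells and 100% = medium only without gametocytes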
HMGR II inh = blocks class II HMG-CoA reductase of Enterococcus faecalis; AID 1066; inhibition, % at 10 µM; purified E. faecalis HMGR, NADPH absorbance 340 nm kinetic; hit rate 0.41% among 190,000;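 active = inhibition above a set limit, the median over all tested compounds plus 3 SD, cut at about 9.5% in these data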;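 note: enzyme runs in reverse so mevalonate oxidation gives rising NADPH absorbance; 0% = complete reaction with DMSO and 100% = background rate lacking mevalonate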
TNAP inh hi DEA = blocks human TNAP under high phosphate acceptor concentration. P05186. purified TNAP, CDP-star luminescence, 1 M DEA. inhibition, % at 20 µM. hit rate 0.03% among 200,000. AID 1135;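 active = over 50% inhibition of tissue-nonspecific alkaline phosphatase at 20 µM in the single-dose screen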;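 note: plate controls were DMSO wells for no effect and EDTA-quenched wells as full inhibition for full effect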
TNAP act hi DEA = increases human TNAP activity under high phosphate acceptor concentration; P05186; activation factor at 20 µM; 200,000 tested, under 10 active; purified TNAP, CDP-star luminescence, 1 M DEA, 30 min; active compounds read high; 0 = EDTA background, 1 = DMSO-only activity;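 active = activation factor at least 2 at 20 µM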
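Assay system: human TNAP; Input: enzyme diluted 1/800 final; Reagent: CDP-star luminogenic substrate at 100 µM final; Timing: 30 min, room temperature; Signal: luminescence; Evaluation: TNAP activation factor scaled between EDTA and DMSO control wells.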
* = called active by the depositor; / = no result shown; ! = not confirmed by another sample. Compounds with a hit are over-represented: about 0.68% of the library has one in this group of screens.

SMILES	Furin inh	TNAP inh noacc	Pf gamet viab	HMGR II inh	TNAP inh hi DEA	TNAP act hi DEA
Cc1nn(-c2ccccc2)c(C)c1/C=N/NC(=O)c1cc(C23CC4CC(CC(C4)C2)C3)[nH]n1	-3	73*	7	1	-8	1.1
O=C(CSc1nc2ccc(Nc3nc(N4CCOCC4)nc(N4CCOCC4)n3)cc2s1)Nc1ccccc1	/	/	4	/	/	/
CCOC(=O)C1CCCN(Cc2cn[nH]c2-c2ccc(F)cc2F)C1 (centres undefined)	-17	42	-10	-8	-5	1.1
O=c1c2ccccc2cnn1-c1nc2ccccc2[nH]1	-7	-16	47*	3	-1	1
COC(Cn1c2c(c3cc(C)ccc31)CCCC2NCc1ccccc1)OC (centres undefined)	-25	/	-3	/	/	/
Cc1cccc(C(=O)O/N=C2/CC3CCC2(C)C3(C)C)c1 (centres undefined)	-26	-8	/	11*	-1	1
Cc1ccc(N2C(=S)SC3CS(=O)(=O)CC32)cc1 (centres undefined)	-26	7	38*	-2	0	1
CCOC(=O)c1sc(NC(=O)CSc2n[nH]c(-c3ccc(Cl)cc3Cl)n2)c(C#N)c1C	-11	96*	-1	1	37	0.6
CN(C)CCOC(c1ccccc1)c1ccccc1	-9	-9	/	18*!	-2	1
NNC(=O)c1oc2nc(-c3ccco3)cc(-c3ccco3)c2c1N	25*	/	5	/	/	/
CC(C)(C)C1=C(C#N)C(c2ccncc2)C(C#N)=C(N)O1 (centres undefined)	-19	-9	/	1	-5	1
CCOC(=O)C1=C(C)NC(=O)NC1c1ccc(C)o1 (centres undefined)	-29	-11	/	-3	1	1
CCn1c(C)c(CCC(=O)O)c(=O)n2nc(-c3ccccc3OC)cc12	27*	-7	/	-5	-1	1
COC(=O)c1cc(-c2ccc(OC)c(OC)c2)n[nH]1	-11	9	/	-1	0	1
O=C(COC(=O)c1cc(S(=O)(=O)N2CCCCC2)ccc1N1CCOCC1)NC1CCS(=O)(=O)C1 (centres undefined)	-22	-6	/	14*	-1	1
Cc1nc2ccsc2c(=O)n1-c1cccc(Cl)c1	/	/	-23	/	/	/
COc1cc(NC(=O)c2cc3nc(-c4ccccc4)cc(-c4ccccc4)n3n2)cc(OC)c1OC	-13	-6	/	17*	-5	1.1
COc1ccc2[nH]cc(C(=O)CNc3nc(C)cs3)c2c1	-24	56*	/	0	-8	1.1
Cc1ccc(N2C(=O)N(c3ccc(C)cc3)C3CS(=O)(=O)CC32)cc1 (centres undefined)	-24	-4	23	-9	-1	1
Cc1ccc(C(=O)NC(=S)Nc2ccc(S(=O)(=O)N3CCN(C)CC3)cc2)cc1	-18	15	12	0	0	1
Cc1ccccc1-n1c(SCC(=O)Nc2ccccc2)nc2nc3c(cc2c1=O)CCCC3	0	-14	/	13*	0	1
CCCn1c(=S)[nH]c2ccccc2c1=O	-30	-6	-11	15*	-5	1.1
Cn1nc([N+](=O)[O-])nc1Sc1nnnn1-c1ccc(C(=O)O)cc1	-25	-4	8	17*	-5	1
O=C(CN1C(=O)C2CC=CCC2C1=O)NCc1ccc2c(c1)OCO2 (centres undefined)	-1	-13	4	-1	-4	1
O=C(CCCCCBr)N1CCC(CC2CC(c3cccc(Br)c3)=NO2)(C(=O)NCC2CCCCC2)CC1 (centres undefined)	/	/	-5	/	/	/
SMILES	Furin inh	TNAP inh noacc	Pf gamet viab	HMGR II inh	TNAP inh hi DEA	TNAP act hi DEA
Cc1c(-c2ccccc2)n[nH]c1C(=O)NN	-13	82*	-8	-2	0	1
CC(OC(=O)C1=Cc2ccccc2OC1)C(=O)NCc1ccco1 (centres undefined)	-16	-10	-12	-7	-2	1
C1CCC(C(CC2CCCCN2)C2CCCCC2)CC1 (centres undefined)	-16	-28	/	10*	-4	1
CC(=O)N1CCC(=NNc2ncc(C(F)(F)F)cc2Cl)CC1	-18	-8	36	0	-4	1
CCOC(=O)c1ccc(OCCOc2ccccc2C)cc1	/	/	-6	/	/	/
CN(C)CCOC(c1ccccc1)c1ccccc1 (tested in a mixture with another compound)	-12	-6	/	-6	2	1
CCC(C)(NC=O)C(=O)Nc1c(C)cccc1C (centres undefined)	-15	/	26	/	/	/
O=c1cc(CSc2nnc(COc3cccc4ccccc34)o2)c2ccccc2[nH]1	-18	/	11	/	/	/
COc1cc(C(=O)Nc2c(C)cc(C)cc2C)c(Br)c(OC)c1OC	-12	-7	2	-4	-6	1.1
COc1cc(OC)c(OC)cc1/C=N/NC(=O)c1cc(-c2cccn2C)n[nH]1	-15	85*	-3	0	10	0.9
O=c1cc(CSc2nnc(Nc3ccccc3F)s2)nc2sccn12	-21	52*	/	-1	0	1
COc1cc(/C=C2/NC(=O)N(Cc3ccccc3F)C2=O)ccc1O	-17	1	-43	-4	8	0.9
